Source: PubChem BioAssay (Broad Institute)
Ecoli rRNA inh – inhibits bacterial ribosomal RNA function over humanized ribosomes; E. coli WT GFP vs humanized-ribosome RFP mutants, fluorescence, 24 h; active compounds read low; DMSO median 0, no signal -100; GFP signal change (wild-type ribosome), % (no concentration beside the values); actives 1.6% (n = 350,000); AID 720706;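 active = significant combined selectivity score with lowered wild-type GFP, culture density cut under 30%, mutant RFP and density less affected; inactive = any of these conditions unmet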
Casp6 inh – blocks human caspase-6 cleavage activity; P55212; purified caspase-6, Z-VEID-R110 cleavage fluorescence; inhibition, % at 12.5 µM; actives 0.53% (n = 350,000); AID 686996;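 active = mean inhibition across replicates at least about 35%, with every replicate also reaching that limit, limit read from the data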;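 note: 0% = median of neutral control wells and 100% = no fluorescence left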
Target sequence (P55212 24-179 limits assumed): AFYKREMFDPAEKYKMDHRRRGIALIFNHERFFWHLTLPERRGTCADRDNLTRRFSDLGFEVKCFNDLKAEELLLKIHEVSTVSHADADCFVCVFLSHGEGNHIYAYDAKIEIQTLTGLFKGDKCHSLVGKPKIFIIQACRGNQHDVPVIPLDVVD
Target sequence (P55212 194-293 limits assumed): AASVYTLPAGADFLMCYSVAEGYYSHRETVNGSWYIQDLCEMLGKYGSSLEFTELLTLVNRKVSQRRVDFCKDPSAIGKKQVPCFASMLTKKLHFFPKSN
ERAP1 inh – ERAP1 (human) enzyme inhibition; inhibition, % at 10.7 µM; actives 0.15% (n = 340,000); recombinant ERAP1, Leu-AMC fluorescence, 60 min; Q9NZ08;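 active = mean replicate inhibition of at least 30%, or all replicates individually reaching that 30% level; inactive = mean below 30% and not every replicate reaching it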;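 note: 0% = neutral control wells and 100% = L-leucinethiol positive control wells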
ARNT-TACC3 inh – ARNT/TACC3 interaction disruption; inhibition, % at 9.99 µM; actives 0.66% (n = 390,000); AlphaScreen His-ARNT PAS-B/GST-TACC3 binding, luminescence; TACC3 fragment carries E629A point mutation;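 active = mean inhibition of replicates at least 50% and at least half of replicates each reaching 50%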;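 note: 0% = complete ARNT plus TACC3 wells and 100% = ARNT alone without TACC3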
S100A4 inh HTS – blocks human S100A4 binding to myosin IIA peptide. P26447. S100A4/TAMRA-MyoIIA peptide fluorescence polarization. inhibition, % at 10.7 µM. actives 0.14% (n = 360,000);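 active = mean inhibition of at least 70% across replicates, with every replicate also reaching that level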
Target sequence (P26447 whole entry, looked up): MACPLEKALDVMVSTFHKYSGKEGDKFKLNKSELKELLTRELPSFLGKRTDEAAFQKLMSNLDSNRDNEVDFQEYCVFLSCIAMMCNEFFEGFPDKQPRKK
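Assay system: human S100A4 monomer with TAMRA-labelled myosin IIA peptide / Buffer or medium: Calcium-containing HEPES buffer, pH 7.2 / Reagent: TAMRA-labelled myosin IIA heavy-chain peptide probe, 5 nM / Compound: one dose per compound / Timing: polarization read 5 min after assay mix addition, stable 5–60 min / Benchmarks: neutral control DMSO, positive control TFP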
PGC1a acetyl inh – PGC1a acetylation modulation, inhibitor mode; U2OS PGC1a acetylation, AlphaScreen anti-acetyl-lysine; with virally co-expressed GCN5 acetyltransferase; inhibition, % at 15.6 µM; actives 0.17% (n = 350,000);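 active = every replicate shows inhibition of at least 40%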;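 note: 0% = neutral control wells and 100% = positive control wells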
* marks the source's active call; other numbers are inactive results; · = no result given. Most compounds without a hit are left out; they make up all but 2.4% or so of the library.

SMILES	Ecoli rRNA inh	Casp6 inh	ERAP1 inh	ARNT-TACC3 inh	S100A4 inh HTS	PGC1a acetyl inh
O=C(c1ccc([N+](=O)[O-])cc1)N(Cc1ccccc1)Cc1ccccc1	-26*	0	-2	10	-4	-5
CN1C(=O)c2cc(NS(C)(=O)=O)ccc2OC[C@H]2O[C@@H](CC(=O)NC3CCCCC3)CC[C@@H]21	5	0	-3	-4	6	·
COc1ccc(CCNc2nc(=S)[nH]c3cc(OC)c(OC)cc23)cc1OC	0	6	-3	56*	-4	·
CCCCn1c(N)c(N(CCC(C)C)C(=O)COC(=O)c2sccc2C)c(=O)[nH]c1=O	6	-1	2	-1	-3	·
Cc1cc(=O)[nH]c(N/N=C/c2ccccc2Cl)n1	0	2	3	-13	-3	4
CCC1C(c2ccccc2)N(C)C(c2ccccc2)CC1(O)c1ccccc1 (stereo unspecified)	-56	-2	-4	-1	-4	·
O=C(C[C@@H]1C=C[C@@H](NS(=O)(=O)c2cccc(F)c2)[C@@H](CO)O1)NCc1ccc2c(c1)OCO2	-4	-1	1	-27	83*	-6
Nc1cc(=O)[nH]c(N)n1	-13*	-2	-2	-2	5	-1
CC(C)(C)N(Cc1ccccc1)C(=O)COC(=O)c1ccc(Br)o1	-32	5	-1	·	-4	1
C[C@@H]1CN([C@H](C)CO)C(=O)c2cc(NC(=O)CCN3CCOCC3)ccc2O[C@@H]1CN(C)C(=O)Nc1cccc2ccccc12	4	4	1	4	-13	4
COc1ccc(/C=N/NC(=O)c2nnn(-c3nonc3N)c2CN(C)c2ccccc2)cc1	-2	-1	-1	0	-2	0
CCn1cc(C(=O)O)c(=O)c2cc(F)c(N3CCN(C(=S)NC(=O)c4ccccc4Br)CC3)cc21	-61	36*	0	-4	-14	·
S=C(Nc1ccc2nsnc2c1)N1CCCCC1	-20	47*	-3	29*	4	·
COc1ccc(-c2nc(C(=O)O)cs2)cc1OC	3	1	2	-5	2	-5
CC(=O)OC(COC1C[C@@H]2CC[C@@]1(C)C2(C)C)C[N+]1(C)CCCCC1 (stereo partly specified)	-30	3	100*	-1	-4	1
Cc1cnc(NC(=O)c2nn(C)cc2[N+](=O)[O-])s1	14	·	-9	·	-13	-131
COC(=O)N/N=C/c1cc(Br)ccc1O	7	-3	-1	-9	0	11
Cc1cc(/C([O-])=C(/C(=S)Nc2ccc(F)cc2)[n+]2ccccc2)c(C)n1-c1ccc(F)cc1	·	·	·	47*	·	6
CCC(=O)N1C[C@H](C)[C@@H](OC)CN(C)C(=O)c2cc(NC(=O)C3CCCCC3)ccc2OC[C@@H]1C	0	1	-3	-6	2	13
CCOC(=O)Nc1ccc(C(=O)/C=C/c2ccccc2)cc1	-26*	6	3	-5	-2	48
COc1ccc(NC(=O)N[C@@H]2C=C[C@@H](CC(=O)NC3CCC3)O[C@H]2CO)cc1	2	2	2	5	2	-15
Cc1cccc2c1-c1sc(C(=O)Nc3ccccc3N3CCN(C)CC3)cc1CO2	-60	-3	-1	45*	-6	-27
COc1ccc(-c2noc(=O)n2Cc2ccc(F)cc2Cl)cc1	-10	-3	-4	-2	1	-3
COc1ccc2oc(C)c(C(=O)c3ccccc3)c2c1	-30*	1	6	2	-13	-14
O=C(N/N=C/c1ccccn1)c1cc([N+](=O)[O-])cc([N+](=O)[O-])c1	3	-2	-3	61*	-2	9
CC(Cc1c[nH]c2ccccc12)C(=O)NCc1ccco1 (stereo unspecified)	8	42*	2	-6	-3	9
Cc1ccsc1C(=O)OCC(=O)N(Cc1ccccc1)C(C)C	-30*	-1	1	-8	-2	-2
